MC4R ag barr = activates human MC4R beta-arrestin recruitment. P32245. U2OS MC4R beta-arrestin complementation, luminescence; percent of melanotan II response, DMSO zero. AID 540308. 0.98% of 360,000 active. activation, % at 8.9 µM;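 active = activation above a per-plate cutoff, the mean activation of sample wells on that plate plus 3 SD, cut at about 8% in these data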
Target sequence (P32245 whole entry, looked up): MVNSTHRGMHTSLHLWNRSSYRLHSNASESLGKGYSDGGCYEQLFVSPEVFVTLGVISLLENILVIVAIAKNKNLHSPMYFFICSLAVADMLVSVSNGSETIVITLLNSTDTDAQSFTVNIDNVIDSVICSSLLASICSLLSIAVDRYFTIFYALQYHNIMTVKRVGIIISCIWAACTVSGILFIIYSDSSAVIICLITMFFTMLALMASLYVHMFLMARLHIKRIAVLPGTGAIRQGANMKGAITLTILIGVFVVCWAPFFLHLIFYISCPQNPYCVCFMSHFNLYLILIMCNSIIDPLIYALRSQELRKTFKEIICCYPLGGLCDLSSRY
Bfl-1 A1 inh = inhibitors of the anti-apoptotic protein A1, read as caspase activation | MEF A1-2A-BIM cells, Caspase-Glo 3/7 luminescence, 3 h; percent of clofoctol response, vehicle zero | caspase activation, % (test concentration not listed) | 0.066% of 330,000 active;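 active = over half of replicate activation scores above 10%, or exactly half above 10 with the replicate mean above 10; inconclusive = replicate mean below 10 yet half the replicates above 10; inactive = over half of replicates below 10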
NTR1 ag = activates human neurotensin receptor 1 | P30989 | NTR1-U2OS beta-arrestin-GFP spot imaging, agonist mode | activation, % at 20 µM | 0.17% of 330,000 active;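 active = activation at or above 40% of the spot to cytoplasm intensity ratio, with at least 20 cells analyzed; inconclusive = wells under 20 cells, flagged as cytotoxic or low count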;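 note: 0% = DMSO without peptide and 100% = 100 nM NTR1 peptide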
Exocytosis inh = blocks lytic granule exocytosis. TALL-104 LAMP-1 surface exposure, flow cytometry; cells stimulated with thapsigargin and PMA. inhibition, % at 10 µM. 0.66% of 360,000 active. AID 651702;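 active = inhibition above about 55%, limit read from the data; inconclusive = no clear call, values can overlap the other calls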
MC4R antag cAMP = human MC4R antagonism in cAMP assay | P32245 | MC4R-expressing cells, MTII-stimulated cAMP, LANCE TR-FRET | inhibition, % at 6.5 µM | 0.48% of 360,000 active | AID 540295;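 active = inhibition above its plate's cutoff, the mean of tested wells on that plate plus 3 SD, cut at about 29% in these data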;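 note: 0% = Melanotan II alone and 100% = Melanotan II plus saturating MCL0020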
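Assay system: human MC4R-expressing U2OS cells; reagent: Melanotan II stimulation of cells; dosing: 6.5 µM single dose; timing: compound 30 min, challenge 1 h, detection 1 h; signal: TR-FRET cAMP assay; replicates: one well per compound, no replicates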
sPLA2-III inh = Inhibits HGIII-sPLA2 liposome hydrolysis, primary screen; Q9NZ20; QFRET BODIPY PC-A2 liposome hydrolysis, fluorescence; inhibition, % at 12.2 µM; 0.56% of 370,000 active; AID 743126;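 active = inhibition above mean plus 3 SD of compounds lying within the high and low control bounds, cut at about 19% in these data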;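 note: 0% = median of test compound wells and 100% = no enzyme DMSO wells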
Granule exo CP1 = lytic granule exocytosis inhibition; AID 651954; shares compounds with Exocytosis inh; 11% of 1,500 active; inhibition, % at 10 µM; TALL-104 cells, LAMP-1 externalization, flow cytometry; stimulated with PMA plus thapsigargin; in the data active = inhibition above about 60%;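 note: 0% = stimulated vehicle wells and 100% = unstimulated wells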
* = called active by the depositor; u = inconclusive; x = not tested or not shown. In the library only some 2.5% were active in any assay of this set; here they are far more common.

SMILES | MC4R ag barr | Bfl-1 A1 inh | NTR1 ag | Exocytosis inh | MC4R antag cAMP | sPLA2-III inh | Granule exo CP1
C=CCn1c(C)nnc1SCC(=O)Nc1oc(C)c2c(C)n[nH]c(=O)c12 | 1 | 0 | -1 | 80* | 2 | 1 | -12
COc1ccc(N(CC(=O)NCCC2=CCCCC2)S(=O)(=O)c2ccccc2)cc1OC | -2 | 0 | 4 | 1 | -2 | -5 | x
Cc1cc(NC(=O)Nc2cccc(F)c2)n(-c2ccccc2)n1 | x | x | x | x | x | 12 | x
Cn1c(=O)c2c(ncn2CC(=O)OCC(=O)c2ccc(OC(F)F)cc2OC(F)F)n(C)c1=O | -1 | x | x | 3 | 16 | 6 | x
Clc1ccc2nc(N3CCNCC3)nc(-c3ccccc3)c2c1 | 3 | 0 | 6 | 86* | 3 | 15 | 59
Cn1c(=O)c(N)c2c3c(c(Br)ccc31)C(=O)c1ccccc1-2 | -2 | 1 | -2 | 86* | -16 | -302 | 68*
COc1cc(CNC(C)c2ccccc2)cc(Br)c1OCc1ccc(F)cc1 (stereo unspecified) | 5 | 1 | 15 | 65* | 0 | -19 | -13
C[C@H](O)[C@@H]1CN2CCc3ccc(-c4ccc5c(c4)OCO5)cc3[C@@H]2C[C@@H]1N(C)CC1CCCCC1 | x | x | x | x | x | -4 | x
CCOc1cccc(C(=O)Nc2ccc(NC(=O)c3ccccc3)c(C)c2)c1 | 0 | -10 | 1 | 7 | 13 | -1 | x
Cc1cc(Cl)ccc1N=c1ssnc1Cl | 2 | 1 | 4 | 8 | -1 | 6 | x
CCOC(=O)Nc1ccc2c(c1)N(C(=O)CCN(CC)CC)c1ccccc1S2=O (stereo unspecified) | -1 | 0 | 16 | 73* | 14 | 5 | -8
CCN(CC)CCNc1ncnc2c1sc1nc(N3CCCC3)c3c(c12)CC(C)(C)OC3 | -3 | 0 | 8 | 56* | -10 | -9 | 1
CC(=O)Nc1cc(-c2ccc(S(C)(=O)=O)cc2)cn2c(-c3ccc(F)cc3)cnc12 | 2 | x | x | -14 | 10 | -8 | x
COc1ccc(OC)c(Nc2cc(C)nc3ccc(C)cc23)c1 | -1 | -1 | 1 | 56* | 4 | -1 | -12
Cc1c(Cl)ccc2c(C(N)=O)cc(-c3ccccn3)nc12 | -2 | 1 | 3 | 0 | -6 | 3 | x
CN1CCN(c2ccc(NC(=O)c3ccc(-c4ccc(Cl)cc4)o3)cc2)CC1 | 10* | 0 | 13 | 73* | 1 | -10 | 91*
CCOC(=O)C1(CCOc2ccccc2)CCN(Cc2ccc(O)c(OC)c2)CC1 | 0 | 2 | 2 | 70* | -3 | -22 | -10
CN1Cc2c(N3CCOCC3)nc3sc(C(=O)c4ccc(Br)cc4)c(N)c3c2CC1(C)C | 7 | 1 | 8 | 61* | 10 | -8 | 75*
O=C(NNC(=S)NC(=O)c1ccccc1)c1cccnc1 | -4 | -1 | 0 | -2 | -1 | 10 | x
Fc1ccccc1CNc1nc(-c2cccnc2)nc2ccccc12 | 1 | -1 | 6 | 81* | 16 | -12 | -10
CCn1c(SCC(=O)Nc2ccc(Cl)cc2)nc2nc3c(cc2c1=O)CCCC3 | 0 | 0 | 12 | 2 | 12 | -9 | x
CCCCNC(=O)C1c2ccccc2OCC(=O)N1CCOC (stereo unspecified) | x | x | x | 0 | x | 1 | x
CC(C)OC(=O)N(C)C[C@H]1OCc2cnnn2CCCC(=O)N([C@H](C)CO)C[C@@H]1C | 0 | x | x | -6 | -3 | 2 | x
CCc1ccc(CN(Cc2cccnc2)C(=O)/C=C/c2ccc(OC)cc2)cc1 | 1 | 0 | 1 | 61* | 1 | 7 | -14
CCOC(=O)c1c(NC(=O)c2cccs2)sc2c1CCN(C(=O)OCC)C2 | -1 | 0 | 11 | 83* | 10 | 8 | 5
SMILES | MC4R ag barr | Bfl-1 A1 inh | NTR1 ag | Exocytosis inh | MC4R antag cAMP | sPLA2-III inh | Granule exo CP1
O=C(NC(=S)Nc1ccc(CN2CCOCC2)cc1)c1ccc(-c2cccc(Cl)c2)o1 | -2 | -1 | 5 | 58* | 21 | 2 | 25
C=CCOc1ccccc1CN1CCC(CO)(CCOc2ccccc2)CC1 | 2 | 1 | 1 | 69* | 0 | -21 | -13
COc1ccc(COc2ccc3ccc(=O)oc3c2)cc1 | 1 | -5 | 2 | 86* | 2 | -7 | -14
CC1CCN(C(=O)c2ncn3c2C(=O)N[C@H](C)C3)CC1 | x | x | x | x | x | 8 | x
CC(NC(=O)CC12CC3CC(CC(C3)C1)C2)C(=O)O (stereo unspecified) | -1 | 0 | 0 | 63* | 3 | 12 | -4
COc1cc(Cl)c(CN2CCCC(CO)(Cc3ccccc3F)C2)cc1OC (stereo unspecified) | 3 | 0 | 5 | 66* | 1 | -4 | -13
O=C(NCC1CCCCC1)c1cccc(-c2ccc(O)cc2)c1 | 4 | -1 | 10 | 59* | 23 | -18 | -4
Cc1ccccc1NC(=O)Cc1nc(COC(=O)/C=C/c2ccc(F)cc2)cs1 | 0 | x | x | -7 | 4 | -48 | x
Clc1nc(CN2CCCCC2)nc2sc3c(c12)CCCC3 | -4 | 0 | 9 | 98* | 6 | -4 | -12
CCc1cc2c(=O)[nH]c(Cc3ccc(OC)cc3)nc2s1 | 2 | 0 | 1 | -5 | -11 | -5 | x
Cc1ccc(-c2nnc(SCC(=O)N/N=C/c3ccccc3C(=O)O)n2C2CCCCC2)cc1 | -2 | 0 | -1 | -7 | 1 | -15 | x
CNc1nc(Nc2ccc([N+](=O)[O-])cc2)nc(OCC(F)(F)F)n1 | 1 | 1 | 2 | 4 | 15 | -3 | x
CCC1CCCCN1CCCNC(=O)c1ccc(CS(=O)(=O)c2ccccc2C)o1 (stereo unspecified) | -3 | -1 | -1 | -1 | -3 | 2 | x
O=c1c2cc3cc(Cl)ccc3nc2ncn1Cc1ccc(Oc2ccccc2)cc1 | x | x | x | x | x | -1 | x
CCCCn1c(NC(=O)c2ccco2)c(S(=O)(=O)c2ccc(C)cc2)c2nc3ccccc3nc21 | 0 | x | x | -1 | 0 | -39 | x
CCOc1ccc(N(CC(=O)NCCSc2ccccn2)S(=O)(=O)c2ccc(Cl)cc2)cc1 | 1 | 0 | 5 | 57* | 0 | -1 | -5
O=C(C1=C[C@@H](c2coc3ccccc3c2=O)C[C@@H](OCCCCO)O1)N1CCOCC1 | -2 | 0 | -1 | 66* | 4 | 0 | -14
CCOC(=O)C1(CCOc2ccccc2)CCN(Cc2ccc(O)c(Cl)c2)CC1 | 1 | 0 | 2 | 3 | 6 | -19 | x
Cc1nc2ccc(F)cc2cc1C(=O)NCc1ccco1 | 0 | 0 | 1 | 3 | 4 | 3 | x
